According to ChEMBL document CHEMBL1143008, “Synthesis and biological evaluation of chiral alpha-aminoanilides with central antinociceptive activity” (2007):

Tests used:
Assay type in all cases: functional
Mus musculus [1] = test: Antinociceptive effect in Swiss Albino mouse assessed as licking latency at 10 mg/kg, sc after 15 mins by hotplate test; details: route subcutaneous
Mus musculus [2] = test: Antinociceptive activity in sc dosed Swiss Albino mouse by hotplate test
Summary of the method: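 Male Swiss albino mice (23-30 g), s.c. dosing. Paw-licking latency on a 52.5 ± 0.1 °C hot plate, read before and up to 60 min after dosing. Mice outside 12-18 s at pretest were excluded; cutoff was 45 s. […] was fitted from the dose-response data with a constrained four-parameter logistic model.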

Mus musculus [3] = test: Antinociceptive effect in atropine treated Swiss Albino mouse assessed as licking latency at 10 mg/kg, sc by hotplate test; details: route subcutaneous
Summary of the method: (§1)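 Antagonist pretreatment before s.c. test compound in male Swiss albino mice: atropine 5 mg/kg i.p., or hemicholinium-3 1 µg per mouse i.c.v. The i.c.v. dose was 5 µL in isotonic saline under ether anaesthesia. Paw-licking latency on a 52.5 °C hot plate was read at each compound's time of maximum effect, compared with saline-saline mice. Cutoff was 45 s.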

Mus musculus [4] = test: Effect on motor coordination in Swiss Albino mouse assessed as number of falls from rotarod at 10 mg/kg after 15 mins relative to CMC
Summary of the method: (§2)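 Motor coordination of male Swiss albino mice on the rota-rod, counted as number of falls, before dosing and 15, 30 and 45 min after. Each value is the mean of 6-8 mice, compared with vehicle-treated controls.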

Mus musculus [5] = test: Effect on motor coordination in Swiss Albino mouse assessed as number of falls from rotarod at 10 mg/kg after 30 mins relative to CMC; summary of the method: as §2
Mus musculus [6] = test: Effect on motor coordination in Swiss Albino mouse assessed as number of falls from rotarod at 10 mg/kg after 45 mins relative to CMC; summary of the method: as §2
Mus musculus [7] = test: Antinociceptive effect in Swiss Albino mouse assessed as licking latency at 50 mg/kg, sc after 15 mins by hotplate test; details: route subcutaneous
Summary of the method: (§3)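 Hot-plate test at 52.5 ± 0.1 °C in male Swiss albino mice (23-30 g) after s.c. dosing. The endpoint was fore- or hind-paw licking, timed before and at intervals up to 60 min. Mice scoring below 12 or above 18 s at pretest were rejected, with a 45 s cutoff. Mean ± SEM.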

Mus musculus [8] = test: Antinociceptive effect in atropine treated Swiss Albino mouse assessed as licking latency at 50 mg/kg, sc by hotplate test; details: route subcutaneous; summary of the method: as §1
Mus musculus [9] = test: Antinociceptive effect in hemicolinium-3 treated Swiss Albino mouse assessed as licking latency at 50 mg/kg, sc by hotplate test; details: route subcutaneous; summary of the method: as §1
Mus musculus [10] = test: Effect on motor coordination in Swiss Albino mouse assessed as number of falls from rotarod at 50 mg/kg after 15 mins relative to CMC; summary of the method: as §2
Mus musculus [11] = test: Effect on motor coordination in Swiss Albino mouse assessed as number of falls from rotarod at 50 mg/kg after 30 mins relative to CMC; summary of the method: as §2
Mus musculus [12] = test: Effect on motor coordination in Swiss Albino mouse assessed as number of falls from rotarod at 50 mg/kg after 45 mins relative to CMC; summary of the method: as §2
Mus musculus [13] = test: Antinociceptive effect in Swiss Albino mouse assessed as licking latency at 15 mg/kg, sc after 15 mins by hotplate test; details: route subcutaneous; summary of the method: as §3
Mus musculus [14] = test: Antinociceptive effect in Swiss Albino mouse assessed as licking latency at 10 mg/kg, sc after 30 mins by hotplate test; details: route subcutaneous
Summary of the method: (§4)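 Male Swiss albino mice (23-30 g) got 1, 5 or 10 mg/kg s.c. or saline. Fore- or hind-paw licking latency on a 52.5 ± 0.1 °C plate was taken before dosing and at 15, 30, 45 and 60 min. Pretest range was 12-18 s (others rejected) with a 45 s cutoff. Each value is the mean of at least 10 mice; mean ± SEM.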

Mus musculus [15] = test: Antinociceptive effect in Swiss Albino mouse assessed as licking latency at 1 mg/kg, sc after 45 mins by hotplate test; details: route subcutaneous; summary of the method: as §4
Mus musculus [16] = test: Antinociceptive effect in Swiss Albino mouse assessed as licking latency at 5 mg/kg, sc after 45 mins by hotplate test; details: route subcutaneous; summary of the method: as §4
Mus musculus [17] = test: Antinociceptive effect in Swiss Albino mouse assessed as licking latency at 10 mg/kg, sc after 45 mins by hotplate test; details: route subcutaneous; summary of the method: as §4
Mus musculus [18] = test: Antinociceptive effect in Swiss Albino mouse assessed as licking latency at 1 mg/kg, sc after 60 mins by hotplate test; details: route subcutaneous; summary of the method: as §4
Mus musculus [19] = test: Antinociceptive effect in hemicolinium-3 treated Swiss Albino mouse assessed as licking latency at 10 mg/kg, sc by hotplate test; details: route subcutaneous; summary of the method: as §1
Mus musculus [20] = test: (§5) Antinociceptive effect in Swiss Albino mouse assessed as licking latency at 5 mg/kg, sc after 15 mins by hotplate test; details: route subcutaneous; summary of the method: as §4
Mus musculus [21] = test: Antinociceptive effect in Swiss Albino mouse assessed as licking latency at 1 mg/kg, sc after 15 mins by hotplate test; details: route subcutaneous; summary of the method: as §4
Mus musculus [22] = test: Antinociceptive effect in Swiss Albino mouse assessed as licking latency at 1 mg/kg, sc after 30 mins by hotplate test; details: route subcutaneous; summary of the method: as §4
Mus musculus [23] = test: Antinociceptive effect in Swiss Albino mouse assessed as licking latency at 5 mg/kg, sc after 30 mins by hotplate test; details: route subcutaneous; summary of the method: as §4
Mus musculus [24] = test: Antinociceptive effect in Swiss Albino mouse assessed as licking latency at 5 mg/kg, sc after 60 mins by hotplate test; details: route subcutaneous; summary of the method: as §4
Mus musculus [25] = test: Antinociceptive effect in Swiss Albino mouse assessed as licking latency at 10 mg/kg, sc after 60 mins by hotplate test; details: route subcutaneous; summary of the method: as §4
Mus musculus [26] = test: Antinociceptive effect in Swiss Albino mouse assessed as licking latency at 20 mg/kg, sc after 15 mins by hotplate test; details: route subcutaneous; summary of the method: as §3
Mus musculus [27] = test: Antinociceptive effect in Swiss Albino mouse assessed as licking latency at 30 mg/kg, sc after 15 mins by hotplate test; details: route subcutaneous; summary of the method: as §3
Mus musculus [28] = test: Antinociceptive effect in atropine treated Swiss Albino mouse assessed as licking latency at 30 mg/kg, sc by hotplate test; details: route subcutaneous; summary of the method: as §1
Mus musculus [29] = test: Effect on motor coordination in Swiss Albino mouse assessed as number of falls from rotarod at 30 mg/kg after 15 mins relative to CMC; summary of the method: as §2
Mus musculus [30] = test: Effect on motor coordination in Swiss Albino mouse assessed as number of falls from rotarod at 30 mg/kg after 30 mins relative to CMC; summary of the method: as §2
Mus musculus [31] = test: Effect on motor coordination in Swiss Albino mouse assessed as number of falls from rotarod at 30 mg/kg after 45 mins relative to CMC; summary of the method: as §2
Mus musculus [32] = test: Antinociceptive effect in Swiss Albino mouse assessed as licking latency at 40 mg/kg, sc after 15 mins by hotplate test; details: route subcutaneous; summary of the method: as §3
Mus musculus [33] = test: as §5; details: route subcutaneous; remark: listed apart in the source

Cc1cccc(C)c1NC(=O)[C@H](N)CC(C)C
Activity (Mus musculus [1]): 20.7 s | ED50 (Mus musculus [2]): 6.6 mg/kg | Activity (Mus musculus [3]): 23.9 s | Activity (Mus musculus [4]): 2.2 | Activity (Mus musculus [5]): 1.5 | Activity (Mus musculus [6]): 0.8

Cc1cccc(C)c1NC(=O)[C@@H](C)N [(R)-TOCAINIDE]
Activity (Mus musculus [7]): 26.5 s | ED50 (Mus musculus [2]): 33.6 mg/kg | Activity (Mus musculus [8]): 17.5 s | Activity (Mus musculus [9]): 18.6 s | Activity (Mus musculus [10]): 1.7 | Activity (Mus musculus [11]): 1.4 | Activity (Mus musculus [12]): 0.9

Cc1ccccc1NC(=O)[C@H](C)N
Activity (Mus musculus [13]): 16.2 s

Cc1cccc(C)c1NC(=O)[C@H](N)C(C)C
Activity (Mus musculus [14]): 23.6 s | Activity (Mus musculus [15]): 15.3 s | Activity (Mus musculus [16]): 17.1 s | Activity (Mus musculus [17]): 18.5 s | Activity (Mus musculus [18]): 14.5 s | Activity (Mus musculus [1]): 30.3 s | ED50 (Mus musculus [2]): 5.7 mg/kg | Activity (Mus musculus [3]): 16.9 s | Activity (Mus musculus [19]): 17.5 s | Activity (Mus musculus [20]): 23.7 s | Activity (Mus musculus [21]): 16.5 s | Activity (Mus musculus [22]): 17.2 s | Activity (Mus musculus [23]): 20.6 s | Activity (Mus musculus [24]): 14.9 s | Activity (Mus musculus [25]): 15.1 s | Activity (Mus musculus [4]): 2.3 | Activity (Mus musculus [5]): 1.2 | Activity (Mus musculus [6]): 0.9

Cc1cccc(C)c1NC(=O)[C@@H](N)C(C)C
Activity (Mus musculus [1]): 15.8 s

Cc1cccc(C)c1NC(=O)[C@H](C)N [S-TOCAINIDE]
Activity (Mus musculus [7]): 14.3 s

Cc1cc(Cl)ccc1NC(=O)[C@@H](C)N
Activity (Mus musculus [7]): 25.5 s | ED50 (Mus musculus [2]): 39.2 mg/kg | Activity (Mus musculus [8]): 25 s | Activity (Mus musculus [10]): 1.5 | Activity (Mus musculus [11]): 1.1 | Activity (Mus musculus [12]): 0.8

Cc1cccc(C)c1NC(=O)[C@@H](N)CC(C)C
Activity (Mus musculus [1]): 21.3 s | ED50 (Mus musculus [2]): 6.8 mg/kg | Activity (Mus musculus [3]): 20.7 s

Cc1cccc(C)c1N(C)C(=O)[C@H](N)C(C)C
Activity (Mus musculus [26]): 13.6 s

Cc1cc(Cl)cc(C)c1NC(=O)[C@H](N)C(C)C
Activity (Mus musculus [7]): 17 s

Cc1cc(Cl)cc(C)c1NC(=O)[C@H](C)N
Activity (Mus musculus [27]): 25.1 s | ED50 (Mus musculus [2]): 25.5 mg/kg | Activity (Mus musculus [28]): 26.6 s | Activity (Mus musculus [29]): 1.4 | Activity (Mus musculus [30]): 1.2 | Activity (Mus musculus [31]): 1

Cc1cc(Cl)cc(C)c1NC(=O)[C@@H](C)N
Activity (Mus musculus [27]): 23.2 s | ED50 (Mus musculus [2]): 17.8 mg/kg | Activity (Mus musculus [28]): 23.7 s

Cc1cc(Cl)ccc1NC(=O)[C@@H](N)C(C)C
Activity (Mus musculus [32]): 19.9 s | ED50 (Mus musculus [2]): 25.9 mg/kg

C[C@@H](N)C(=O)Nc1ccc(Cl)cc1
Activity (Mus musculus [33]): 17.3 s

C[C@H](N)C(=O)Nc1ccc(Cl)cc1
Activity (Mus musculus [33]): 15.8 s

Cc1cc(Cl)cc(C)c1NC(=O)[C@@H](N)C(C)C
Activity (Mus musculus [7]): 17.2 s

Cc1ccccc1NC(=O)[C@@H](C)N
Activity (Mus musculus [1]): 17.1 s

Cc1cc(Cl)ccc1NC(=O)[C@H](C)N
Activity (Mus musculus [7]): 21.1 s | ED50 (Mus musculus [2]): 41.3 mg/kg | Activity (Mus musculus [8]): 20.5 s

Cc1cccc(C)c1NC(=S)[C@H](C)N
Activity (Mus musculus [7]): 18.6 s

Cc1cccc(C)c1NC(=S)[C@@H](C)N
Activity (Mus musculus [7]): 18.8 s

Cc1cccc(C)c1N(C)C(=O)[C@@H](N)C(C)C
Activity (Mus musculus [1]): 13.6 s

Cc1cc(Cl)ccc1NC(=O)[C@H](N)C(C)C
Activity (Mus musculus [27]): 27.9 s | ED50 (Mus musculus [2]): 19.6 mg/kg | Activity (Mus musculus [28]): 26.4 s | Activity (Mus musculus [29]): 1.5 | Activity (Mus musculus [30]): 1.3 | Activity (Mus musculus [31]): 0.8
